Assay results reported in ChEMBL document CHEMBL5104224, “Alkyltriphenylphosphonium turns naphthoquinoneimidazoles into potent membrane depolarizers against mycobacteria” (RSC Med Chem, 2022).
Activity calls are given as the source filed them. The calls are words filed in the database; no cut-off is given here.

Experiments:
[1] = test system: Mycobacterium tuberculosis variant bovis; experiment: Bactericidal activity against Mycobacterium bovis BCG ATCC 35734 assessed as reduction on colony forming unit at 5 uM measured after 8 days by time killing assay; type: functional, organism-based; conditions: time 8.0 day
[2] = test system: Mycobacterium tuberculosis variant bovis; experiment: Induction of oxidative stress Mycobacterium bovis BCG ATCC 35734 expressing pfurA-RFP assessed as activation of pfurA at 0.5 to 2 times MIC90 measured after 24 hrs by fluorescence assay; type: functional, organism-based
How it was run: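 BCG carrying an integrated pfurA-mCherry reporter (kanamycin-selected). […] Red fluorescence (Ex 587/Em 630 nm) normalized to OD600. INH negative control.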

[3] = test system: Mycobacterium tuberculosis variant bovis; experiment: Antimycobacterial activity against Mycobacterium bovis BCG ATCC 35734 assessed as increase in ROS level at 0.175 to 0.64 uM incubated for 2 hrs by CellROX green reagent fluorescence assay; type: functional, organism-based; conditions: dose 0.175-0.64 µM, DDE = dose-dependent effect
How it was run: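 CellROX Green then added to 10 μM final, followed by 30 min at 37°C in the dark. Readout is green fluorescence (Ex 485/Em 520 nm) normalized to OD600. Naphthoquinone positive control, INH negative control.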

[4] = test system: Mycobacterium tuberculosis variant bovis; experiment: Antimycobacterial activity against Mycobacterium bovis BCG ATCC 35734 assessed as inhibition of bacterial growth by two-fold serial broth dilution method; type: functional
How it was run: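 BCG grown at 37°C in 7H9 broth with 0.05% Tween-80, 0.5% glycerol and 10% ADC. Broth dilution method. MIC50/MIC90 are the concentrations giving 50%/90% growth inhibition versus untreated drug-free controls.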

[5] = test system: Mycobacterium tuberculosis variant bovis; experiment: Bactericidal activity against Mycobacterium bovis BCG ATCC 35734 assessed as reduction on colony forming unit at 15 uM measured upto 14 days by time killing assay; type: functional, organism-based; conditions: time <= 14.0 day

| SMILES | Activity [2] | Activity [3] | other results |
| --- | --- | --- | --- |
| Cc1nc2c(n1CCCCCCCCC[P+](c1ccccc1)(c1ccccc1)c1ccccc1)C(=O)c1ccccc1C2=O |  |  | Activity [1]: Active |
| CCCCCCCCn1c2c([n+](CCCC)c1C)C(=O)c1ccccc1C2=O.[Br-] | Active | Dde |  |
| CCCCn1c2c([n+](C3CCC4(CCCCC4)CC3)c1C)C(=O)c1ccccc1C2=O.[Br-] | Active | Dde |  |
| Cc1nc2c(n1CCCCCCCCCCC[P+](c1ccccc1)(c1ccccc1)c1ccccc1)C(=O)c1ccccc1C2=O |  |  | MIC90 [4]: 0.8 µM |
| NNC(=O)c1ccncc1 |  |  | Activity [5]: Active |
